# dFosB act-1: enhances mouse delta FosB homodimer DNA binding; activation, % at 25 µM; P13346; AID 493131; 0.99% of 340,000 active; purified delta FosB, TAMRA-CDK5 oligo fluorescence polarization; percent of positive-control signal above neutral wells;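 active means mean activation above about 17%, with every replicate also reaching it, limit read from the data, passing the limit was not always enough; inconclusive means only one of the two conditions met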
# Target sequence (P13346 whole entry, looked up): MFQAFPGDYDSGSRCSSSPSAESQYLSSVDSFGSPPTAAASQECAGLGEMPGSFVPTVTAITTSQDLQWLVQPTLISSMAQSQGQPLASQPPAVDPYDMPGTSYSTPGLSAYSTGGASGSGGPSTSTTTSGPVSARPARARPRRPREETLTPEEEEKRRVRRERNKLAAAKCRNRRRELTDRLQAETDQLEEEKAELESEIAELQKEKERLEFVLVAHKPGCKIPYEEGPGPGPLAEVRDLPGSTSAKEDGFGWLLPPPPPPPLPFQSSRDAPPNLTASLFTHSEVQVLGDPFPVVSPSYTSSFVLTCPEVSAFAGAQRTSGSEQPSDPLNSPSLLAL
# CDK5 inh: blocks human CDK5/p35 kinase activity | Recombinant CDK5/p35, ADP-Glo luminescence, 60 min | inhibition, % at 10 µM | 0.01% of 330,000 active;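 active means highest replicate inhibition of at least 50% and at least 75% of replicates reaching 50%; inconclusive means only one of the two criteria met; inactive means both criteria failed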;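 further: plate controls were DMSO neutral control for no effect and GW8510 at 10 µM for full effect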
# SR-BI uptake up: SR-BI HDL lipid transfer activation; AID 504775; CHO ldlA[mSR-BI] cells, DiI-HDL uptake fluorescence, 3 h; 100 = double the neutral-control signal; 0.096% of 320,000 active; activation, % at 12.5 µM;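 active means mean replicate activation of at least 60% and every replicate at or above 60%; inconclusive means mean or all-replicate condition met, but not both; inactive means mean below 60% and not all replicates reaching 60%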;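 further: 0% = median plate neutral-control signal and 100% = twice that signal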
#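 Material – SR-BI-overexpressing, LDLR-lacking CHO cells · Medium – BSA-supplemented, HEPES-buffered Ham's F12, pH 7.4 · Doses – single concentration · Times – compound with DiI-HDL co-incubation, 3 h at 37 °C · Measured by – bottom-read fluorescence, 550/595 nm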
# Dyrk1A ADPGlo: blocks rat Dyrk1A kinase activity. inhibition, % at 12.5 µM. Q63470. 0.43% of 310,000 active. ADP-Glo luminescence, NFATc1 peptide. AID 504441;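 further: plate controls were vehicle with enzyme for no effect and no enzyme for full effect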
# NSD2 inh: blocks human histone methyltransferase NSD2. O96028. 0.54% of 310,000 active. inhibition, % at 12.5 µM. AID 743445. NSD2 peptide methylation, AlphaScreen, 120 min
# SR-BI DiI inh: mouse SR-BI HDL lipid transfer inhibition; ldlA[mSR-BI] CHO cells, DiI-HDL uptake fluorescence, 3 h; AID 488896; Q61009; inhibition, % at 12.5 µM; 0.96% of 320,000 active;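 active means mean replicate inhibition of at least 70% and a set share of replicates each scoring 70 or more; inconclusive means meets just one of the two criteria; inactive means fails both criteria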;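 further: 0% = median of neutral control wells and 100% = median of positive control wells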
# dFosB act-2: enhances mouse delta FosB homodimer binding to DNA; activation, % at 24.9 µM; shares compounds with dFosB act-1; purified delta FosB, TAMRA-CDK5 oligo fluorescence polarization; normalised: neutral wells 0, positive control 100; AID 588690; 2,400 tested, under 10 active;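 active means highest replicate activation at or above 34% and every replicate reaching that threshold; inconclusive means meets only one of the two criteria; inactive means meets neither criterion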;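 further: higher polarization means more probe DNA bound by delta FosB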
# The depositor's hits bear a star; ? = inconclusive; · = no result shown. Rows were chosen to be rich in hits. Some 2.5% of all compounds tested hit in one or more screens of this group. Unless noted, no stated cut-off is given here; in the data, active means inhibition above about 50%; inactive means the rest.
SMILES,dFosB act-1,CDK5 inh,SR-BI uptake up,Dyrk1A ADPGlo,NSD2 inh,SR-BI DiI inh,dFosB act-2
COc1cc(OC)cc(C(=O)NC(=S)Nc2ccc3[nH]c(=O)[nH]c3c2)c1,24.5*,-0.6,·,0.0,-1.3,·,-0.8
CN(C)CCCNc1cc(-c2ccccc2)nc2cc(-c3cccc(F)c3)nn12,56.4*,0.6,-19.3,0.7,-4.3,19.3,2.2
COc1ccccc1-n1nc(C(=O)Nc2ccc3c(c2)OCO3)c2ccccc2c1=O,24.4*,0.4,-5.4,-6.5,-0.5,5.4,1.5
COc1cc(OC)c2c(-c3cccc(-c4ccc(N(C)C)cc4)c3)cc(=O)oc2c1,-2.0,2.7,-54.7,-0.9,·,54.7,·
COc1cc(NC(=O)c2ccccc2)ccc1NC(=O)c1cc2ccccc2o1,-15.1,0.0,-49.1,-1.2,-2.3,49.1,·
Cc1occc1C(=O)Nc1cccc(Cl)c1Cl,-5.3,1.8,-13.2,-4.2,4.1,13.2,·
CCOc1ccc(CCN2C(=S)N([C@@H](CC(C)C)CN3CCCC3CN3C(=S)NC[C@@H]3Cc3ccc(O)cc3)C[C@@H]2CC(C)C)cc1 (stereo partly specified),25.5*,0.2,17.9,·,·,-17.9,5.4
Cc1cc(C)c(NC(=O)Cn2nnc(C(=O)NCCc3ccccc3)c2N)c(C)c1,0.7,0.0,19.3,-2.4,·,-19.3,·
CN(CC1COc2ccccc2O1)C(=O)Cn1cc(C(F)(F)F)ccc1=O (stereo unspecified),-11.0,-0.1,10.6,·,0.1,-10.6,·
CC(C)[C@H](N)C(=O)OCC(CO)OCn1cnc2c(=O)[nH]c(N)nc21 (stereo partly specified),·,·,·,·,-0.8,·,·
CCC(C(=O)Nc1ccon1)c1ccccc1 (stereo unspecified),-9.2,-1.8,8.3,-6.8,-1.1,-8.3,·
Cc1cccc(COc2ccccc2C(=O)N(C)CC(=O)Nc2cccc(F)c2)c1,-6.7,0.4,-36.6,-8.9,-2.8,36.6,·
COc1ccc(C(=O)CSc2nc(N)nc(SC)c2C#N)cc1,56.4*,-1.9,-20.0,-0.1,0.0,20.0,3.7
Cc1cccc(S(=O)(=O)NC(=O)C2(C)CCN2C(=O)CC2CCCCC2)c1 (stereo unspecified),·,·,·,·,-6.7,·,·
CCOc1ccc(CCN2C(=S)N([C@@H](CC(C)C)CN3CCCC3CN3C(=S)NC[C@@H]3CC(C)C)C[C@@H]2Cc2ccc(O)cc2)cc1 (stereo partly specified),37.5*,0.1,7.9,·,·,-7.9,3.4
CC(=O)Nc1ccc(C(=O)Nc2cccc(-c3cnc4ccccc4n3)c2)cc1,24.1*,0.9,40.2,-3.4,·,-40.2,3.0
CCOC(=O)c1sc(NC(=O)CSc2nc3c(cc2C#N)CCCCCC3)c(C#N)c1C,18.6*,0.8,-74.5,6.4,0.7,74.5*,4.1
O=C(NCc1ccccc1)N1CCN(c2ccccc2)CC1,-3.2,-0.4,-10.9,·,0.1,10.9,·
CN1/C(=C\C(=O)COC(=O)CNC(=O)c2ccc3ccccc3c2)C(C)(C)c2ccccc21,33.7*,0.1,27.9,-2.3,-1.9,-27.9,1.3
Cc1nn(C)c(C)c1NC(=O)CSc1nc(-c2ccccc2Cl)nc2c1cnn2-c1ccccc1,122.3*,-0.1,-17.8,-7.3,0.2,17.8,6.3
C(=N\Nc1ccccn1)/c1cccnc1,1.3,1.9,18.3,1.2,6.7,-18.3,·
Cc1cccc(-c2cc3nc(C)cc(NCCCN(C)C)n3n2)c1,2.1,2.2,11.8,0.9,2.7,-11.8,·
COC(=O)c1c(NC(=O)CSc2ncnc3[nH]ncc23)sc2c1CCC2,28.8*,1.1,-33.0,-0.2,4.6,33.0,2.7
CCOC(=O)c1sc(=NC(=O)c2ccc(C)cc2)n(C)c1C,-5.9,0.9,18.5,·,-5.0,-18.5,·
O=C(N/N=C/c1ccc(OC(=O)c2cccc(F)c2)cc1)c1cccnc1,93.7*,-0.9,·,-4.9,-3.3,·,-0.8
SMILES,dFosB act-1,CDK5 inh,SR-BI uptake up,Dyrk1A ADPGlo,NSD2 inh,SR-BI DiI inh,dFosB act-2
COc1ccc(CNC(=O)Cn2ncn3c(cc4ccccc43)c2=O)cc1,73.3*,0.4,6.0,5.9,-2.0,-6.0,0.7
N=c1ncn(C2OC(CO)C(O)C2O)c2nc(Br)[nH]c12 (stereo unspecified),·,·,·,·,-3.3,·,·
CCn1c2ccccc2c2cc(NC(=O)C(C)OC(=O)c3ccc(NC(=O)CC#N)cc3)ccc21 (stereo unspecified),17.6*,-1.8,-29.2,·,0.2,29.2,6.7
Cc1ccc(C)c(NC(=O)C2CCCN2S(=O)(=O)c2cccnc2)c1 (stereo unspecified),·,·,·,·,0.2,·,·
Cc1cccc(N(C)S(=O)(=O)c2c(C)[nH]c(C)c2C(=O)N2CCCC2)c1,-9.2,-0.8,-7.7,-2.6,-0.8,7.7,·
O=C(O)c1ccccc1C(=O)OCC1CCC(=NO)CC1 (stereo unspecified),·,·,·,·,20.6,·,·
O=C(CCC(=O)Nc1ccccc1Cl)NNC(=O)COc1ccc([N+](=O)[O-])cc1,16.7*,-0.8,16.9,2.3,-1.4,-16.9,-1.6
CCc1cccc(CC)c1NC(=O)C1CC(=O)N(c2ccc3c(c2)OCCO3)C1 (stereo unspecified),-6.5,-0.5,18.4,1.7,-3.2,-18.4,·
CC(C)[C@@H]1CN=C(N)N1C[C@@H]1CCCN1C[C@H](C)N1C[C@@H](Cc2ccccc2)N(CCc2ccc(Cl)c(Cl)c2)C1=N,20.0*,3.3,-1.6,·,·,1.6,-1.4
Cc1ccc(CNc2ccc3nnc(-c4ccccc4)n3n2)cc1,23.4*,-1.9,-1.8,1.5,·,1.8,5.1
COc1ccc(NC(=S)NC(=O)/C=C/c2ccco2)cc1,-9.0,0.6,-18.5,5.7,-2.3,18.5,·
O=C(N/N=C/c1c[nH]c2ccccc12)c1cc(Cl)ccc1O,-6.3,0.3,23.7,13.6,-0.1,-23.6,·
Cc1sc(NC(=O)CSc2nnc(COc3ccc(Cl)cc3)n2C)c(C#N)c1C,22.3*,0.2,-21.7,2.9,·,21.7,2.2
COc1ccc(-c2cc3c(=O)n(CC(=O)NCc4ccc(Cl)cc4)ncn3n2)cc1,-0.4,0.4,-12.1,2.0,·,12.1,·
O=C(Nc1ccc(F)c(Cl)c1)Nc1ccc(Cl)cn1,39.1*,0.3,4.1,2.1,-0.2,-4.1,2.1
CC(C)CC(=O)Nc1ccc2c(c1)nc(CCN1CCCCC1)n2C,5.3,1.2,10.3,2.4,-0.8,-10.3,·
COc1cccc(C(=O)Nc2ccc(NC(=O)c3ccco3)c(Cl)c2)c1,23.5*,0.7,-69.3,2.3,-9.0,69.3,3.0
COc1ccc(C(=O)NC(C(=O)NCc2ccccc2OC)C(C)C)cc1 (stereo unspecified),-6.4,-0.5,-1.3,-8.1,-2.0,1.3,·
